Assay results reported in ChEMBL document CHEMBL6134900 (J Med Chem, 2025).

Tested on: NCI-H2030
Assay: Antitumor activity against human NCI-H2030 cells harboring KRAS G12C mutant/SMARCA4 mutant assessed as cell growth inhibition incubated for 7 days by Incucyte S3 analysis
Type: functional, cell-based
Conditions: time 7.0 day; call rule not given here
Summary of the method: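 H2030 cells plated at 500 per well and grown overnight at 37 °C. Treated with 3-fold dilutions of sotorasib, test agent, or both. Confluency imaged every 4 h for 7 days on IncuCyte S3. Synergy scored as Bliss/Lowe consensus, >10 taken as synergy.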

`C=CC(=O)N1CCN(c2nc(=O)n(-c3c(C)ccnc3C(C)C)c3nc(-c4c(O)cccc4F)c(F)cc23)[C@@H](C)C1` was tested, and the Activity was “Active; Minimal Inhibition Observed”.
